Screening data as filed in PubChem.
Ecoli tolC: blocks growth of E. coli BW25113 tolC mutant | OD615 | growth inhibition, % at 10 µM (by protocol) | actives 2.2% (n = 65,000);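 active means growth inhibition at or above a cutoff equal to the mean over every tested compound plus 3 SD, cut at about 60% in these data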;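 further: growth measured after 20 h incubation at 37 °C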
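Assay system: tolC-deleted E. coli BW25113. Medium: kanamycin-containing LB broth (50 µg/mL). Dosing: 10 µM final, single dose. Timing: bacterial growth with compound for 20 h at 37 °C. Detection: A615 absorbance measurement. Read-out basis: growth inhibition in percent.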
Jurkat tox 60K: cytotoxic compounds reducing Jurkat cell viability; inhibition, % at 4 µM; AID 463; actives 1.2% (n = 56,000); Jurkat E6.1 viability, ATP luminescence, 48 h;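 active means inhibition above the mean inhibition of all tested compounds plus 3 SD, cut at about 28% in these data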
H69AR growth 86K: blocks growth of human H69AR lung tumor cells. H69AR lung tumor viability, ATP luminescence, 72 h; stronger effect = lower value. AID 598. viability, % at 10 µM. actives 6% (n = 85,000);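 active means viability at or below 40%; inactive means viability above 40%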;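 further: multidrug resistant small cell line overexpressing MRP-1 efflux transporter; 100% = mean luminescence of untreated control wells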
Lung fibro prol: blocks proliferation of human lung fibroblasts. actives 1.1% (n = 85,000). LL 47 human lung fibroblast viability, ATP luminescence; stronger effect = lower value. AID 719. viability, % at 10 µM;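 active means viability at or below 50% in the single dose screen; inactive means viability above 50%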;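 further: compound exposure lasted 72 h before the ATP readout; 100% = median luminescence of untreated cell-only wells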
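Material: Human LL 47 lung fibroblast cells | Input: 1,150 cells/well | Buffer or medium: IMEM plus 15% FBS | Compound dosing: 0.1% DMSO in all compound wells | Times: Overnight cell rest, 72 h compound treatment at 37 °C | Signal: CellTiter-Glo luminescence measuring cellular ATP | Measure: % viability versus median cells-only luminescence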
HUVEC inhibit: human endothelial cell proliferation inhibition. HUVEC proliferation, CellTiter-Glo luminescence, 72 h; stronger effect = lower value. viability, % at 10 µM (by protocol). actives 1.1% (n = 86,000). AID 648;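 active means viability at or below 30%; inactive means viability above 30%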;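 further: 100% = median luminescence of DMSO-only cell control wells on each plate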
Ecoli WT expand: growth inhibitors of E. coli BW25113 wild type. growth inhibition, % at 100 µM. AID 710. actives 0.15% (n = 98,000). OD600 absorbance;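 active means growth inhibition above about 50% at one test dose, limit read from the data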;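 further: growth measured after 20 h incubation at 37 °C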
An asterisk follows results filed as active; · = not tested or not shown. An excerpt weighted towards active compounds, which were near 6.4% of everything screened.

SMILES | Ecoli tolC | Jurkat tox 60K | H69AR growth 86K | Lung fibro prol | HUVEC inhibit | Ecoli WT expand
CCn1c(SCc2c(Cl)cccc2Cl)nnc1-c1nn(-c2ccccc2)ccc1=O | · | · | · | · | · | 17
c1ccc(-c2cn3c4c(sc3n2)CCCC4)cc1 | 26 | 12 | 21* | 67 | 52 | 2
O=S(=O)(Nc1ccc2c(c1)OCCO2)c1ccc2oc3ccccc3c2c1 | 98* | 0 | 100 | 98 | 77 | -7
Cc1cc(NCCCn2ccnc2)n2ncc(-c3ccccc3)c2n1 | 23 | 3 | 27* | 82 | 68 | 11
COc1cccc(CNc2nn[nH]n2)c1OC | -16 | 2 | 93 | 90 | 103 | 0
Cc1ccc(S(=O)(=O)NC2CCOC(C)(C)C2)cc1 (configuration not stated) | 18 | 6 | 71 | 103 | 89 | 7
Cc1ccc(O)c(CNc2ccccn2)c1 | -8 | -7 | · | 92 | 83 | 7
Cc1ccc2[nH]c(=O)c(CN(Cc3cccnc3)C(=O)c3ccncc3)cc2c1 | -28 | 17 | 28* | 88 | 62 | -3
COC(=O)c1cc(CSc2nc3ccc(C)cc3[nH]2)oc1C | 73* | · | 85 | 102 | 69 | ·
COc1ccc(C(=O)/C=C(\N)C(F)(F)F)c(O)c1 | -1 | 8 | 74 | · | 85 | 1
N=c1ccn(Cc2ccc(Cl)c(Cl)c2)cc1 | 13 | 30* | 50 | 57 | 99 | 24
CCOC(=O)C1(Cc2ccc(O)cc2)NC(c2ccco2)C2C(=O)N(c3ccccc3F)C(=O)C21 (configuration not stated) | -9 | -4 | 83 | 97 | 98 | -4
CCC(C)n1ncn(-c2ccc(N3CCN(c4ccc(OCC5COC(Cn6cncn6)(c6ccc(Cl)cc6Cl)O5)cc4)CC3)cc2)c1=O (configuration not stated) | 8 | · | 62 | 72 | 18* | ·
Cn1ncc(C#N)c1/N=C/N(Cc1ccccc1)Cc1ccccc1 | 99* | 3 | 100 | 89 | 106 | -4
COc1ccc(C(=O)c2ccc(Cl)cc2)c2ccccc12 | · | · | 17* | 94 | 65 | 2
Cc1ccc(-c2nn(-c3ccccc3)c3[nH]c(=O)c(CNCc4ccccc4)cc23)cc1 | · | · | 92 | 72 | 4.8* | ·
CC(C)Cn1c(N)c(C(=O)COC(=O)c2ccc3c(c2)OCCO3)c(=O)n(C)c1=O | 25 | 3 | 89 | 65 | 89 | -5
CCOC(=O)c1[nH]c(C)c(C(=O)OCC)c1C | 6 | -7 | 97 | 93 | 100 | 0
Cc1cc(C)n(-c2nc(NC(C)(C)C)nc(NC(C)(C)C)n2)n1 | 21 | 0 | · | · | · | -8
Cc1nn(Cc2ccccc2Cl)c(C)c1NC(=O)c1noc2c1CCCCC2 | 65* | 18 | 93 | 103 | 84 | -6
Cn1c(-c2ccc(F)cc2)cnc1NCc1ccccc1 | 23 | 2 | 74 | 93 | 94 | 21
CCOCCCNC(=O)C1CCN(c2cc(C)nc3c(-c4ccc(OC)c(OC)c4)c(C)nn23)CC1 | 1 | 1 | 33* | 106 | 106 | 0
O=S(=O)(/C=C/c1ccccc1)N1CCN(c2cccc(Cl)c2)CC1 | · | · | 71 | 95 | 98 | 0
CCOC(=O)C1=C(O)/C(=C\c2ccc(CNC(=O)C(=O)Nc3ccccc3)o2)N=C1C | · | · | 36* | 106 | 98 | 0
O=C(CCCc1nc(-c2ccccc2Cl)no1)NCc1cccnc1 | -5 | -9 | 39* | 99 | 95 | -1
SMILES | Ecoli tolC | Jurkat tox 60K | H69AR growth 86K | Lung fibro prol | HUVEC inhibit | Ecoli WT expand
O=C(CS(=O)(=O)c1ccccc1)Nc1nc(-c2ccccc2)cs1 | 100* | -2 | 72 | 98 | 89 | -5
Cc1noc(/C=C/c2ccco2)c1S(=O)(=O)N1CCC(C(=O)N(C)Cc2ccccc2)CC1 | 20 | 1 | 71 | 98 | 94 | -12
COc1cccc(-n2nnnc2SCC(=O)N2CCCc3ccccc32)c1 | 24 | 10 | 69 | 96 | 102 | -13
Clc1ccc(OCCN2CCN(c3ncnc4sccc34)CC2)cc1 | 94* | 44* | · | · | · | 5
CN1CCN(CCC(=O)N2c3ccccc3Sc3ccc(C(F)(F)F)cc32)CC1 | · | · | 85 | 91 | 85 | 4
CCC/C(O)=N\S(=O)(=O)c1ccc(N=NN(C)C)cc1 | · | · | 94 | 96 | 99 | ·
CCSc1nccc(-c2nn(-c3ccc(C)cc3)ccc2=O)n1 | · | · | 18* | 67 | 58 | -7
CCCCCCCCCn1c2c(c(=N)c3c1CCC3)CCC2 | · | · | 8.6* | 28* | 3.9* | ·
CN1CCN(c2ccc(Cl)cc2NC(=O)c2ccc(S(=O)(=O)N3CCCCCC3)cc2)CC1 | 11 | -6 | 2.5* | 89 | 35 | -7
c1ccc(-c2nc(NCC3CCCO3)c3oc4ccccc4c3n2)cc1 (configuration not stated) | · | · | 60 | 110 | 82 | -24
CC(=O)c1c(C)[nH]c(C(=O)OCC(=O)Nc2ncc(Cl)c(C)c2Cl)c1C | 9 | 3 | 85 | · | 94 | -5
COc1ccc(C2=NNC(c3cccs3)=Nc3ccc(OC)cc32)cc1 | · | · | 81 | 94 | 102 | ·
O=C(/C=C/c1ccc(Cl)cc1)c1cccnc1 | · | · | 38* | 25* | 63 | 20
COc1ccc(Cl)cc1NC(=O)Cn1c(=O)n2nc(C)nc2c2ccccc21 | 8 | -5 | 0.9* | 103 | 93 | -8
O=C(Nc1nc(SCc2ccc(F)cc2)ns1)c1ccco1 | 81* | 0 | 84 | 108 | 91 | ·
COc1ccc(Cl)cc1S(=O)(=O)N1CCCC1 | · | · | 96 | 94 | 89 | 4
O=C(CSc1nnc(-c2cccs2)n1-c1ccccc1)c1ccc2c(c1)OCCO2 | -6 | 2 | 17* | 77 | 34 | ·
O=C1CC(c2ccco2)CC(O)=C1C=Nc1ccc(Br)cc1 (configuration not stated) | · | · | 90 | 98 | 65 | -3
COc1cccc(NC(=O)C2C3C=CC(O3)C2C(=O)NCc2cccnc2)c1 (configuration not stated) | · | · | · | · | · | 1
OC[C@H]1O[C@@H](n2cnc3c(NC4CCCC4)ncnc32)[C@H](O)[C@@H]1O | -7 | · | 75 | 98 | 73 | ·
C=CCOC(=O)C1=C(C)Nc2nc3ccccc3n2C1c1ccncc1 (configuration not stated) | 5 | 6 | 48 | 94 | 120 | -3
CN(C)CCCOc1nc2c(c(=O)n(C)c(=O)n2C)n1C | · | · | 91 | 82 | 88 | ·
O=C(CCCSc1nc(-c2ccco2)cc(C(F)(F)F)n1)Nc1ccc2c(c1)OCO2 | 79* | 0 | 83 | 102 | 77 | -6
O=C(OCC1OC(n2cnc3c(N(C(=O)c4ccccc4)C(=O)c4ccccc4)ncnc32)C(O)C1F)c1ccccc1 (configuration not stated) | · | · | 2.7* | 105 | 84 | -8
CN(CC(=O)O)Cc1nc2ccccc2[nH]1 | · | · | · | · | · | -8
SMILES | Ecoli tolC | Jurkat tox 60K | H69AR growth 86K | Lung fibro prol | HUVEC inhibit | Ecoli WT expand
O=C(CCSc1nnc(-c2ccncc2)o1)Nc1cccc2ccccc12 | · | · | 37* | 88 | 90 | ·
Cc1nc(SCC(=O)OCc2ccccc2)c2c(=O)n(C)c(=O)n(C)c2n1 | 14 | 0 | 106 | 106 | 99 | 2
CCn1c(=N)n(CC(=O)C23CC4CC(CC(C4)C2)C3)c2ccccc21 | 99* | 4 | 29* | 110 | 3.4* | 17
Cn1c(CSCc2ccc(Cl)cc2)nnc1SCC(=O)Nc1nc2ccccc2s1 | · | · | 56 | 92 | 83 | -15
CCOc1ccc(-n2c3nc4ccccc4nc3c3c(=O)n(Cc4ccco4)cnc32)cc1 | 5 | · | 42 | 87 | 94 | ·
Cc1cc(N2CCN(c3ccccc3)CC2)nc(-n2nc(C)cc2C)n1 | 71* | 2 | 9.3* | 96 | 108 | 5
Fc1ccc(N2CCN(C(c3cccs3)c3nnnn3C3CCCC3)CC2)cc1 (configuration not stated) | 3 | 0 | 87 | 92 | 105 | -20
